In ChEMBL document CHEMBL4725236, “Synthesis and pharmacological evaluation of bivalent tethered ligands to target the mGlu heterodimeric receptor results in a compound with mGlu homodimer selectivity” (Bioorg Med Chem Lett, 2020):

Experiments:
Assay type in all cases: cell-based
[1] = biological target: Metabotropic glutamate receptor 2 (Rattus norvegicus) (UniProt P31421); assay: Positive allosteric modulation of rat mGlu2 receptor expressed in HEK293 cells coexpressing GIRK assessed as thallium influx by CODA-RET assay relative to glutamate; settings: filed as positive allosteric modulator
Metabotropic glutamate receptor 2 (Rattus norvegicus), sequence (P31421 19-872 limits assumed): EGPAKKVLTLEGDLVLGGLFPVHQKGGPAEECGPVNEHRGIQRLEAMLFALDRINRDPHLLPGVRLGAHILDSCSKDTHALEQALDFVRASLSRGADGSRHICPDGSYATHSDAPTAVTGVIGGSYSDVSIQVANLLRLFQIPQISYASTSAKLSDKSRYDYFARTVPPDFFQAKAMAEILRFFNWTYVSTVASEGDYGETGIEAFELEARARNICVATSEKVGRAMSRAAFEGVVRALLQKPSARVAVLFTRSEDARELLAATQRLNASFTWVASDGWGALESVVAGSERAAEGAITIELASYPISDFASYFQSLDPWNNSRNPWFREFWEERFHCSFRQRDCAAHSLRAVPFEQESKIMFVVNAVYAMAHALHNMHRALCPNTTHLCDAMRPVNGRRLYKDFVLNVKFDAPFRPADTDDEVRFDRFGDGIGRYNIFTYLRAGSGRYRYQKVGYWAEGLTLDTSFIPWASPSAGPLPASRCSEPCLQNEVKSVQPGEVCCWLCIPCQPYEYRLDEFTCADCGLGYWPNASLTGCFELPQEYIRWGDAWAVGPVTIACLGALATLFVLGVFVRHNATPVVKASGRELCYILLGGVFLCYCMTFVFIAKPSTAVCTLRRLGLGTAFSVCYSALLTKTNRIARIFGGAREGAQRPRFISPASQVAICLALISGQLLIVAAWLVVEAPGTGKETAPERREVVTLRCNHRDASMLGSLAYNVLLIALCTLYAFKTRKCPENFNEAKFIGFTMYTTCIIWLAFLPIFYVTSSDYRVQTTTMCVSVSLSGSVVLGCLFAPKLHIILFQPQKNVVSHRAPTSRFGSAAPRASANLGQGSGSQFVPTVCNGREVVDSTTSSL
Procedure, shortened: (§1)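 HEK293/GIRK thallium flux assay in cells expressing only mGlu2 or only mGlu4. Concentration-response measured against a fixed EC20 glutamate level. Potency (EC50), Hill slope and efficacy (% of the response to saturating glutamate) come from a single experiment run in triplicate.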

[2] = Positive allosteric modulation of rat mGlu2/mGlu4 receptor expressed in HEK293 cells coexpressing GIRK assessed as thallium influx in presence of EC20 glutamate by CODA-RET assay
Procedure, shortened: (§2)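 HEK293 cells co-expressing mGlu2, mGlu4 and GIRK channels; thallium flux read-out. Test compound concentration-response in the presence of a fixed EC20 glutamate concentration. Gives EC50, Hill slope and maximal response as % of a saturating glutamate concentration. N=3 experiments, each in triplicate.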

[3] = biological target: Metabotropic glutamate receptor 4 (Rattus norvegicus) (UniProt P31423); assay: Positive allosteric modulation of rat mGlu4 receptor expressed in HEK293 cells coexpressing GIRK assessed as thallium influx by CODA-RET assay relative to glutamate; settings: filed as positive allosteric modulator; procedure, shortened: as §1
Metabotropic glutamate receptor 4 (Rattus norvegicus), sequence (P31423 whole entry): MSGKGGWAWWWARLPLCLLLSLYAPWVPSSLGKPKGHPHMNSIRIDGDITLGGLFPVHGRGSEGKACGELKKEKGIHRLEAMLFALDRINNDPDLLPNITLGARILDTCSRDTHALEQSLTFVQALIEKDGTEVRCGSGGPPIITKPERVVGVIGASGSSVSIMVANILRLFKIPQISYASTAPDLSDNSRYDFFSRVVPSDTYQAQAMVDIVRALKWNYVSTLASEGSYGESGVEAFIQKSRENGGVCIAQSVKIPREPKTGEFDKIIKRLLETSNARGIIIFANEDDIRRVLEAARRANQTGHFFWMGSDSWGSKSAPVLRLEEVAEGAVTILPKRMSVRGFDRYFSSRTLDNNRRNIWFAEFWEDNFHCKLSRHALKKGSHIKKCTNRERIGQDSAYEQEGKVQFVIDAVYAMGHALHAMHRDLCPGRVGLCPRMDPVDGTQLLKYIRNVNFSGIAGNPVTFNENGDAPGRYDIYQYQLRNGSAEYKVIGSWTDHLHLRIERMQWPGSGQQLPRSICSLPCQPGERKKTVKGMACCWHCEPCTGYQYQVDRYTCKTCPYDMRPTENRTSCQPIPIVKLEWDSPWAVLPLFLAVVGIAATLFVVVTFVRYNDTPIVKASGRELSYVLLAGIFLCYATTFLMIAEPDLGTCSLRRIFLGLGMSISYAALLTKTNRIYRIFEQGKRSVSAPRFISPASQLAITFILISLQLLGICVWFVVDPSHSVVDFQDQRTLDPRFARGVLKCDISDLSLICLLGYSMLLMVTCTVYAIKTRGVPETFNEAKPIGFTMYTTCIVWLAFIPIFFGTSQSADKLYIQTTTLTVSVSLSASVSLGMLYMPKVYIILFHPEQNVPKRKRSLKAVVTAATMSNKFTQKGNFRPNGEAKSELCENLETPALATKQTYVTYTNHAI

[4] = biological target: Metabotropic glutamate receptor 2 (Rattus norvegicus, UniProt P31421); assay: Positive allosteric modulation of rat mGlu2 receptor expressed in HEK293 cells coexpressing GIRK assessed as thallium influx in presence of EC20 glutamate by CODA-RET assay; procedure, shortened: as §1
Metabotropic glutamate receptor 2, sequence (P31421 whole entry): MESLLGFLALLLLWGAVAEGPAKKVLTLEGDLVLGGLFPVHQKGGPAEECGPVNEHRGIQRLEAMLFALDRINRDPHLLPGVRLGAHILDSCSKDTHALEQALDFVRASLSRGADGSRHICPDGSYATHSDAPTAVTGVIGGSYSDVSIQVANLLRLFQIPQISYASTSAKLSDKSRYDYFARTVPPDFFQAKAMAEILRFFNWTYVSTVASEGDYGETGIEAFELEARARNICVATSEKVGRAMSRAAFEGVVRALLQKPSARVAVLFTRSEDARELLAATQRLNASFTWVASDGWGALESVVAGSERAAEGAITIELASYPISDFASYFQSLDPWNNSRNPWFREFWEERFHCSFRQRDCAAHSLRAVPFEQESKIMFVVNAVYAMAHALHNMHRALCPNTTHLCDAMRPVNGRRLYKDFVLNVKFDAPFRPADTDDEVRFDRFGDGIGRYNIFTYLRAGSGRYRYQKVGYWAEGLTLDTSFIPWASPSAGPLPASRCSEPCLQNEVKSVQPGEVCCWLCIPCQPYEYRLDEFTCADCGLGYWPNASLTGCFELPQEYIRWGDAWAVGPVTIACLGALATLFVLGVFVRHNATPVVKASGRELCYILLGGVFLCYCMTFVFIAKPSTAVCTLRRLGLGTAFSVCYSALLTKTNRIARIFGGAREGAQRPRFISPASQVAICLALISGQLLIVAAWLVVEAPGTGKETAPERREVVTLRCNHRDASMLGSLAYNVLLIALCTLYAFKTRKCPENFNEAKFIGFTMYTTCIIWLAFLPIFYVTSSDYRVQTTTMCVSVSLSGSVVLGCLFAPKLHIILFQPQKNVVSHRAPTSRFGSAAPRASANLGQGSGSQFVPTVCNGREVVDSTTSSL

HEK293 = assay: Positive allosteric modulation of rat mGlu2/mGlu4 receptor expressed in HEK293 cells coexpressing GIRK assessed as thallium influx by CODA-RET assay relative to glutamate; settings: filed as positive allosteric modulator; procedure, shortened: as §2
[5] = biological target: Metabotropic glutamate receptor 4 (Rattus norvegicus, UniProt P31423); assay: Positive allosteric modulation of rat mGlu4 receptor expressed in HEK293 cells coexpressing GIRK assessed as thallium influx in presence of EC20 glutamate by CODA-RET assay; procedure, shortened: as §1
Metabotropic glutamate receptor 4, sequence (P31423 whole entry): as the sequence (P31423 whole entry) above

Row | Compound | Emax [1] | EC50 [2] | Emax [3] | EC50 [4] | Emax (HEK293) | EC50 [5]
1 | COc1cc(NC(=O)c2ccccn2)ccc1NC(=O)c1ccc(NC(=O)COCC(=O)NCCCCCCCCCCNC(=O)COc2ccc(-c3cccc(COc4cc5c(c(C)c4C)C(=O)C(C4CCCC4)C5)c3)cc2C(=O)O)cc1Cl (stereo not given) | 102% | 0.35 µM | 41% | 0.134 µM | 86% | > 10 µM
2 | COc1ccc(-c2cccc(COc3cc4c(c(C)c3C)C(=O)C(C3CCCC3)C4)c2)cc1C(=O)O (stereo not given) | 88.2% | 0.3 µM | – | 0.0843 µM | 64.5% | –
3 | COc1cc(NC(=O)c2ccccn2)ccc1NC(=O)c1ccc(NC(=O)COCC(=O)NCCCNC(=O)COc2ccc(-c3cccc(COc4cc5c(c(C)c4C)C(=O)C(C4CCCC4)C5)c3)cc2C(=O)O)cc1Cl (stereo not given) | 100% | 0.09 µM | 114% | 0.054 µM | – | 0.038 µM
4 | Cc1c(OCc2cccc(-c3ccc(O)c(C(=O)O)c3)c2)cc2c(c1C)C(=O)C(C1CCCC1)C2 (stereo not given) | 113% | – | – | 0.062 µM | – | –
5 | COc1cc(NC(=O)c2ccccn2)ccc1NC(=O)c1ccc(NC(=O)COCC(=O)NCCCCCNC(=O)COc2ccc(-c3cccc(COc4cc5c(c(C)c4C)C(=O)C(C4CCCC4)C5)c3)cc2C(=O)O)cc1Cl (stereo not given) | 102% | 0.128 µM | 110% | 0.092 µM | 89% | 0.035 µM
6 | COc1cc(NC(=O)c2ccccn2)ccc1NC(=O)c1ccccc1Cl | – | 2.76 µM | 94.4% | – | 42% | 0.034 µM
7 | COc1cc(NC(=O)c2ccccn2)ccc1NC(=O)c1ccc(NC(=O)COCC(=O)NCCCCCCCCNC(=O)COc2ccc(-c3cccc(COc4cc5c(c(C)c4C)C(=O)C(C4CCCC4)C5)c3)cc2C(=O)O)cc1Cl (stereo not given) | 97% | 0.371 µM | 52% | 0.094 µM | 83% | 0.032 µM
8 | COc1cc(NC(=O)c2ccccn2)ccc1NC(=O)c1ccc(NC(=O)COCC(=O)NCCCCCCCNC(=O)COc2ccc(-c3cccc(COc4cc5c(c(C)c4C)C(=O)C(C4CCCC4)C5)c3)cc2C(=O)O)cc1Cl (stereo not given) | 101% | 0.524 µM | 85% | 0.122 µM | 86% | 0.03 µM
9 | COc1cc(NC(=O)c2ccccn2)ccc1NC(=O)c1ccc(NC(=O)COCC(=O)NCCCCNC(=O)COc2ccc(-c3cccc(COc4cc5c(c(C)c4C)C(=O)C(C4CCCC4)C5)c3)cc2C(=O)O)cc1Cl (stereo not given) | 98% | 0.15 µM | 113% | 0.098 µM | 88% | 0.033 µM
10 | COc1cc(NC(=O)c2ccccn2)ccc1NC(=O)c1ccc(NC(=O)COCC(=O)NCCCCCCCCCCCCNC(=O)COc2ccc(-c3cccc(COc4cc5c(c(C)c4C)C(=O)C(C4CCCC4)C5)c3)cc2C(=O)O)cc1Cl (stereo not given) | 102% | 2.07 µM | 45% | 1.18 µM | 71% | > 10 µM
11 | Cc1c(OCc2cccc(-c3cccc(C(=O)O)c3)c2)cc2c(c1C)C(=O)C(C1CCCC1)C2 (stereo not given) | 118% | – | – | 0.069 µM | – | –
12 | COc1cc(NC(=O)c2ccccn2)ccc1NC(=O)c1ccc(NC(=O)COCC(=O)NCCCCCCNC(=O)COc2ccc(-c3cccc(COc4cc5c(c(C)c4C)C(=O)C(C4CCCC4)C5)c3)cc2C(=O)O)cc1Cl (stereo not given) | 102% | 0.68 µM | 106% | 0.062 µM | 101% | 0.032 µM
13 | COc1cc(NC(=O)c2ccccn2)ccc1NC(=O)c1ccc(NC(=O)COCC(=O)NCCNC(=O)COc2ccc(-c3cccc(COc4cc5c(c(C)c4C)C(=O)C(C4CCCC4)C5)c3)cc2C(=O)O)cc1Cl (stereo not given) | 92% | 0.463 µM | 104% | 0.281 µM | 70% | 0.657 µM
